Source: ChEMBL document CHEMBL5316351, “Development of a Covalent Inhibitor of c-Jun N-Terminal Protein Kinase (JNK) 2/3 with Selectivity over JNK1” (J Med Chem, 2023)
Active and inactive are the calls of the source. The calls are words filed in the database; no cut-off is given here.

Legend:
[1] = Half life in human liver microsomes at 1 uM by LC-MS/MS analysis; type: ADME, Microsome
[2] = target: Mitogen-activated protein kinase 10 (Homo sapiens) (UniProt P53779); test: Inhibition of JNK3 in human MM1.S cells at 1 uM by KiNativ Profiling analysis; type: cell-based
Chain of Mitogen-activated protein kinase 10 (Homo sapiens) (P53779 whole entry): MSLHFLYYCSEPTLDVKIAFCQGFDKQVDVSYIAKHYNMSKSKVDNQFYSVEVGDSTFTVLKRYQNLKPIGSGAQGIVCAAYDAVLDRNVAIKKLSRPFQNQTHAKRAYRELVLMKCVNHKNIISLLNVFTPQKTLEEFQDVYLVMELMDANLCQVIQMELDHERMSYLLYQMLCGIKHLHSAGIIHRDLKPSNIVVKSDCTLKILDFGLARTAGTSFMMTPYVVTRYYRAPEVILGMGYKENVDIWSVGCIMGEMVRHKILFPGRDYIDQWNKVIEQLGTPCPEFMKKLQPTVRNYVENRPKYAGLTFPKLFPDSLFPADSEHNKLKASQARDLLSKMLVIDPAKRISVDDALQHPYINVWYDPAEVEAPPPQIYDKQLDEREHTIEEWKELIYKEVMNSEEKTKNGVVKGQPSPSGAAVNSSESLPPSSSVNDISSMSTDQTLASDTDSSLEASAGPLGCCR
How it was run: (§1)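 MM.1S cells treated with 1 μM compound, collected, PBS-washed, frozen; KiNativ lysate profiling with ATP/ADP-biotin probe labelling conserved catalytic lysine.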

[3] = Antiproliferative activity against Bortezomib-resistant human ANBL-6 cells assessed as inhibition of cell growth incubated for 72 hrs by CellTiter-Glo luminescent assay; type: functional, cell-based; conditions: ANBL-6, 72 h
[4] = Antiproliferative activity against human HAP1 cells assessed as inhibition of cell growth incubated for 3 days by CellTiter-Glo luminescent assay; type: functional, cell-based; conditions: HAP1, 72 h
MM1.S [5] = test: Induction of apoptosis in human MM1.S cells assessed as increase in caspase-3 cleavage at 0.5 to 2.5 uM incubated for 24 hrs by immunoblot analysis; type: functional, cell-based; conditions: dose 0.5-2.5 µM
[6] = target: T1, Mitogen-activated protein kinase 8 (Homo sapiens, UniProt P45983); test: Covalent binding affinity to JNK1 in human MM1.S cells at 2 uM incubated for 6 hrs by biotin-JNK-IN-7 probe based pull-down competition based analysis; type: cell-based
T1 sequence (P45983 whole entry): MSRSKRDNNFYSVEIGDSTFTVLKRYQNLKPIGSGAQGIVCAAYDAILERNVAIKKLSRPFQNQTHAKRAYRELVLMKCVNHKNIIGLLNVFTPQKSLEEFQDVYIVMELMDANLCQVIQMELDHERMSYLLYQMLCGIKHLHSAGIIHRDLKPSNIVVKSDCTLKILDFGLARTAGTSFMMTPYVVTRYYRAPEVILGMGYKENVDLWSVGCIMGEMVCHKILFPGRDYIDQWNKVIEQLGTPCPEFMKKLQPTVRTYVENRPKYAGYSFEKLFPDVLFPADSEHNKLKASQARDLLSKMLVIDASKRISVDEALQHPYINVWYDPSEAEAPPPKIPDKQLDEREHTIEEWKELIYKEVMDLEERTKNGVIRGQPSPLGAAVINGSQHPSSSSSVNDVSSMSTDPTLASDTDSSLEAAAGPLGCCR
How it was run: (§2)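 MM.1S cells exposed to compound or DMSO 6 h; lysed in HEPES pH 7.4/NP-40 buffer; lysates incubated with 1 μM biotin-JNK-IN-7 overnight at 4 °C then 2 h room temperature; streptavidin pull-down 2–3 h at 4 °C; bound JNK1/JNK2 detected by western blot.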

[7] = target: T1, Mitogen-activated protein kinase 8; test: Inhibition of JNK1 in human MM1.S cells at 1 uM by KiNativ Profiling analysis; type: cell-based; how it was run: as §1
[8] = target: T2, Mitogen-activated protein kinase 9 (Homo sapiens, UniProt P45984); test: Inhibition of JNK2 in human MM1.S cells at 1 uM by KiNativ Profiling analysis; type: cell-based; how it was run: as §1
T2 sequence (P45984 whole entry, looked up): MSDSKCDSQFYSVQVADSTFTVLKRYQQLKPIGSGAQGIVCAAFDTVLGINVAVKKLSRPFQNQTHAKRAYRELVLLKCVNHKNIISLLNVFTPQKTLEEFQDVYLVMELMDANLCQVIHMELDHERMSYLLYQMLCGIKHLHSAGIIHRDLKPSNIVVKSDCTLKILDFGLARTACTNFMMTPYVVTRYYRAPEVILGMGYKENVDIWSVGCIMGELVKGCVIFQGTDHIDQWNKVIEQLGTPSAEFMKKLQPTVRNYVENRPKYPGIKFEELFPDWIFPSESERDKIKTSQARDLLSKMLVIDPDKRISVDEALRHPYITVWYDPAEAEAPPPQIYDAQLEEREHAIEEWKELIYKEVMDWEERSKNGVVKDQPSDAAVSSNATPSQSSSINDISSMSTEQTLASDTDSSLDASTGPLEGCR

MM1.S [9] = test: Induction of apoptosis in human MM1.S cells assessed as increase in PARP cleavage at 0.5 to 2.5 uM incubated for 24 hrs by immunoblot analysis; type: functional, cell-based; conditions: dose 0.5-2.5 µM
[10] = target: T2, Mitogen-activated protein kinase 9; test: Inhibition of His-tagged human recombinant JNK2 expressed in baculovirus expression system incubated for 1 hr in presence of ATP by Z'-Lyte assay relative to control
[11] = target: T3, 1-phosphatidylinositol 3-phosphate 5-kinase (Homo sapiens, UniProt Q9Y2I7); test: Inhibition of PIKFYVE in human SUM159 cells at 1 uM by KiNativ Profiling analysis; type: cell-based; conditions: SUM159PT
T3 sequence (Q9Y2I7 whole entry): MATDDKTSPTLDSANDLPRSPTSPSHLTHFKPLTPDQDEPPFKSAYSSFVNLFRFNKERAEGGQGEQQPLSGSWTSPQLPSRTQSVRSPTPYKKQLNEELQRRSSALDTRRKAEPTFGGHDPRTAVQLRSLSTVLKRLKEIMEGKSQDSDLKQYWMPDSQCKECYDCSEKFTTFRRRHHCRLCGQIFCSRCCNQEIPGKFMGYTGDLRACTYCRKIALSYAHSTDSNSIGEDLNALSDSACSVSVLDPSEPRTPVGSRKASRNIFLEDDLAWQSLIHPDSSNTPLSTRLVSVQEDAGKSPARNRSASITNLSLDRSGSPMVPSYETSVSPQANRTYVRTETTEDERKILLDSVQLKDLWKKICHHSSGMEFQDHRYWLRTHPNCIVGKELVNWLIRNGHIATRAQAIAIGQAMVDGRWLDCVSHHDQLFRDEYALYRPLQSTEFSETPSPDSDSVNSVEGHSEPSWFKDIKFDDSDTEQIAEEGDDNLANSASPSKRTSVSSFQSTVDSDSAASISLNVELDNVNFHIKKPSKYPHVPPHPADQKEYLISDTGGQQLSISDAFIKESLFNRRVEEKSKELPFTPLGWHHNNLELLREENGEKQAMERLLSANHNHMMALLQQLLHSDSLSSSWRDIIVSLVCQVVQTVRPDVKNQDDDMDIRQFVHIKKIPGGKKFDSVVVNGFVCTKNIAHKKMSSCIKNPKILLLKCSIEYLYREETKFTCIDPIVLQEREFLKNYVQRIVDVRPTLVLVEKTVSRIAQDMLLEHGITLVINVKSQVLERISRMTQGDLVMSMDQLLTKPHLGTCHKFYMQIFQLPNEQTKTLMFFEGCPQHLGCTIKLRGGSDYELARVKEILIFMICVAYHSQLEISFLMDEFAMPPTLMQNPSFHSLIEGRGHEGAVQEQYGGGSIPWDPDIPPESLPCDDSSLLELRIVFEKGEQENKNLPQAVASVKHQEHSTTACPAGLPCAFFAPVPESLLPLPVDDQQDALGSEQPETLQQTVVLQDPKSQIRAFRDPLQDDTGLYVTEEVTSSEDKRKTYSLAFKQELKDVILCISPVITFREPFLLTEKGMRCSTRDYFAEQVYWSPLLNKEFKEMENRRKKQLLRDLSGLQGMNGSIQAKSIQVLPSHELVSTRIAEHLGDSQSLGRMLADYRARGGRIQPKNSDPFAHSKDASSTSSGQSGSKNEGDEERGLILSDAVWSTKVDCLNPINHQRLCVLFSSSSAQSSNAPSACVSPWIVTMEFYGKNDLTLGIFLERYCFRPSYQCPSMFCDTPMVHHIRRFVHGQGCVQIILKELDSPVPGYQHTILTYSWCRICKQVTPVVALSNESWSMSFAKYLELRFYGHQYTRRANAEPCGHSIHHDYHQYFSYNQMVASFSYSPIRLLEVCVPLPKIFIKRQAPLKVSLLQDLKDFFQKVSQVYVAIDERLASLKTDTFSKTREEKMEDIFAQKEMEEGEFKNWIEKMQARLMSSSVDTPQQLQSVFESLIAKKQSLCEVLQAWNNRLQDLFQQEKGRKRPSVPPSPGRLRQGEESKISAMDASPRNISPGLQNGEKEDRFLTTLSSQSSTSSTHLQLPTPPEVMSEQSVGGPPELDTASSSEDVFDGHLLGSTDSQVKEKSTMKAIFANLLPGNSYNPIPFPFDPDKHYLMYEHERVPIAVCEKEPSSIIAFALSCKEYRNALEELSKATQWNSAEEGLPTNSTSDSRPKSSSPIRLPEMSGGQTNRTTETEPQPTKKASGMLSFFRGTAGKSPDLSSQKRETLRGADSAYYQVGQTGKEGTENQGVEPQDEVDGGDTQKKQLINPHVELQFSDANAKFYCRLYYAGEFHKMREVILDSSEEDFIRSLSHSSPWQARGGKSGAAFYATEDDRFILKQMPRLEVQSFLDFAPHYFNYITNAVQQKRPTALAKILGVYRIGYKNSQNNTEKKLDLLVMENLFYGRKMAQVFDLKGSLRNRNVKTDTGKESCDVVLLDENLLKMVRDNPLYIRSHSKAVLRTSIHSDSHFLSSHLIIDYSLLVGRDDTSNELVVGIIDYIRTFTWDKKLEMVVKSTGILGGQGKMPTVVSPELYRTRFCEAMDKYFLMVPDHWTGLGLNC
How it was run: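 SUM159 cells treated with 1 μM compound, collected, PBS-washed and frozen; lysates probed with ATP/ADP-biotin acyl probe labelling catalytic lysine (KiNativ); protection from labelling measured.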

[12] = target: T4, Mitogen-activated protein kinase 14 (Homo sapiens, UniProt Q16539); test: Inhibition of GST-tagged human recombinant p38alpha expressed in Escherichia coli by Z'-LYTE assay
T4 sequence (Q16539 whole entry): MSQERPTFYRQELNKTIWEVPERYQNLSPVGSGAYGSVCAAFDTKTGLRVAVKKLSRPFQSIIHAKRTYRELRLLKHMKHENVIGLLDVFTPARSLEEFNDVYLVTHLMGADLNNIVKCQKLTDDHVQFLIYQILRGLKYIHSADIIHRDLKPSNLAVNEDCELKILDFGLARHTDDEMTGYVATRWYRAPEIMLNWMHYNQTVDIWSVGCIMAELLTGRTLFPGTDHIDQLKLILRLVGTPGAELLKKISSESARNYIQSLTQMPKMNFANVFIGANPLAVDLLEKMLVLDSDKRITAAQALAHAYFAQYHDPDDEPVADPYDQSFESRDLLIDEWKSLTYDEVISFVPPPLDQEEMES

[13] = target: T2, Mitogen-activated protein kinase 9; test: Covalent binding affinity to JNK2 in human MM1.S cells at 500 nM incubated for 6 hrs by biotin-JNK-IN-7 probe based pull-down competition based analysis; type: cell-based; how it was run: as §2
[14] = Antiproliferative activity against human HAP1 cells transfected with sgGFP assessed as inhibition of cell growth incubated for 3 days by CellTiter-Glo luminescent assay; type: functional, cell-based; conditions: HAP1, 72 h
[15] = GSH reactivity in potassium phosphate buffer at pH 7.4 assessed as half life at 1 uM by LC-MS/MS analysis; type: ADME; conditions: pH 7.4, 1 µM
[16] = Half life in mouse liver microsomes at 1 uM by LC-MS/MS analysis; type: ADME, Microsome
[17] = target: T3, 1-phosphatidylinositol 3-phosphate 5-kinase; test: Inhibition of wild type partial length human PIKFYVE (F1512 to C2098 residues) expressed in mammalian expression system at 1 uM by KinomeScan analysis
How it was run: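 KINOMEscan (ScanMAX) binding panel of >400 kinases, compound tested at 1 μM; reported as percent inhibition/score.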

MM1.S [18] = test: Antiproliferative activity against human MM1.S cells assessed as inhibition of cell growth rate pretreated for 1 hr with JNK2 inhibitor, CC930 followed by incubation with drug and measured after 72 hrs by CellTiter-Glo luminescent assay; type: functional, cell-based
How it was run: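 MM.1S cells seeded 4000 cells/well, pretreated with 10 μM CC930, then exposed to inhibitor for 72 h; CellTiter-Glo luminescence, GR values from GR calculator; three biological replicates.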

[19] = Antiproliferative activity against JNK knock-out human HAP1 cells transfected with sgJNK#2 assessed as inhibition of cell growth incubated for 3 days by CellTiter-Glo luminescent assay; type: functional, cell-based; conditions: HAP1, 72 h
MM1.S [20] = test: Antiproliferative activity against human MM1.S cells assessed as inhibition of cell growth rate measured after 72 hrs by CellTiter-Glo luminescent assay; type: functional
[21] = target: T3, 1-phosphatidylinositol 3-phosphate 5-kinase; test: Inhibition of PIKFYVE in human MDA-MB-231 cells assessed as vacuole formation upto 4 uM measured after 3 days by bright field microscopy; type: cell-based; conditions: time 3.0 day
How it was run: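 MDA-MB-231 cells (DMEM, 10% FBS) seeded, next day treated with inhibitor or DMSO; after 3 days imaged by bright-field microscopy at 20× for vacuoles.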

[22] = target: T1, Mitogen-activated protein kinase 8; test: Inhibition of His-tagged human recombinant JNK1 expressed in insect cells incubated for 1 hr in presence of ATP by Z'-Lyte assay relative to control; conditions: Insect cell
[23] = target: T4, Mitogen-activated protein kinase 14; test: Inhibition of Nano-Luc fused p38alpha (unknown origin) expressed in HEK293T cells pretreated for 3 hrs followed by K5-tarcer addition and measured after 1 hr by NanoBRET assay; type: cell-based; conditions: time 4.0 hrs
MM1.S [24] = type: functional, cell-based; conditions: Homo sapiens, time 72.0 hrs
[25] = Antiproliferative activity against wild type human ANBL-6 cells assessed as inhibition of cell growth incubated for 72 hrs by CellTiter-Glo luminescent assay; type: functional, cell-based; conditions: ANBL-6, 72 h
[26] = target: Mitogen-activated protein kinase 10 (Homo sapiens) (UniProt P53779); test: Inhibition of GST-tagged human recombinant JNK3 expressed in insect cells incubated for 1 hr in presence of ATP by Z'-lyte assay relative to control; conditions: Insect cell
MM1.S [27] = test: Antiproliferative activity against human MM1.S cells overexpressing wild type JNK2 assessed as inhibition of cell growth rate measured after 72 hrs by CellTiter-Glo luminescent assay; type: functional, cell-based
MM1.S [28] = test: Induction of apoptosis in human MM1.S cells at 250 nM by AnnexinV/PI staining based flow cytometry; type: functional, cell-based
[29] = Antiproliferative activity against JNK knock-out human HAP1 cells transfected with sgJNK#1 assessed as inhibition of cell growth incubated for 3 days by CellTiter-Glo luminescent assay; type: functional, cell-based; conditions: HAP1, 72 h

- t1/2 [1]: 16 min
- inhibition [2]: Active
- Activity [6]: Active
- inhibition [7]: Active
- inhibition [8]: Active
- Imax [10]: 98%
- inhibition [11]: inactive
- IC50 [12]: 15 nM
- Activity [13]: Active
- t1/2 [15]: 46 min
- t1/2 [16]: 11 min
- inhibition [17]: 44%
- inhibition [21]: inactive
- Imax [22]: 85%
- inhibition [23]: Active
- Imax [26]: 68%
Structure (SMILES): C[C@H]1CN(C(=O)c2ccc(NC(=O)/C=C/CN(C)C)cc2)C[C@H]1Nc1nccc(-c2c(-c3ccccc3)nn3ccccc23)n1
- IC50 [3]: 96 nM
- IC50 [4]: 529 nM
- Activity (MM1.S [5]): Active
- Activity (MM1.S [9]): Active
- IC50 [14]: 976 nM
- Activity (MM1.S [18]): Active
- IC50 [19]: 846 nM
- GR50 (MM1.S [20]): 200 nM
- Activity (MM1.S [24]): Active
- IC50 [25]: 120 nM
- Activity (MM1.S [27]): Active
- Activity (MM1.S [28]): Active
- IC50 [29]: 1110 nM
